PglD inh – PglD (C. jejuni) enzyme inhibition | 360,000 compounds, 0.098% hits | purified PglD enzyme, DTNB colorimetric CoA detection | inhibition, % at 12.5 µM | AID 602405; in the data active means inhibition above about 16%, passing the limit was not always enough
Cneo AK release – causes C. neoformans cell lysis; adenylate kinase release luminescence, 4 h; normalised: neutral wells 0, clomiphene wells 100; lysis activity, % at 15 µM; 360,000 compounds, 0.2% hits;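 active means mean lysis activity across replicates of at least 80%, whatever share of replicates individually reach that level; inactive means mean lysis activity below 80%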
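Material – Cryptococcus neoformans yeast cells · Quantity – 5 × 10^6 yeast cells/mL · Buffer or medium – YPD medium · Compound – single dose · Timing – 4 h static compound exposure, 37 °C, read 1 h post-reagent · Signal – adenylate kinase release luminescence · Read-out basis – lysis from increased AK signal · Benchmarks – Clomiphene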
CR mimetic SO – lowers age-related superoxide in aged yeast cells; 330,000 compounds, 0.18% hits; S. cerevisiae aged cells, superoxide DHE fluorescence; hits give low values; superoxide response (% of plate mean), % at 10 µM;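 active means superoxide response under a set limit, about three screen SD below normal, cut at about 65% in these data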;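 further: yeast aged for seven days with compound at 30 °C before DHE staining; 100% = average MFI of all compound-treated wells on the plate with controls excluded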
SUMO Mot1 rescue – SUMOylation pathway inhibition by Mot1-301 growth rescue; S. cerevisiae Mot1-301 growth rescue, ATP luminescence, 38.5C; percent above DMSO median, 100 means doubled; growth rescue, % at 18.8 µM; 320,000 compounds, 1% hits; AID 2716;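 active means every valid replicate shows activation above 250% relative to neutral control wells; inactive means the rest, any valid replicate at or below 250%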;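 further: OY570 slx delta 5 strain wells were the positive control but not used for scaling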
Ecoli rRNA inh – inhibits bacterial ribosomal RNA function over humanized ribosomes; 350,000 compounds, 1.6% hits; E. coli WT GFP vs humanized-ribosome RFP mutants, fluorescence, 24 h; hits give low values; DMSO median 0, no signal -100; GFP signal change (wild-type ribosome), % (concentration not given with the values);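 active means significant combined selectivity score with lowered wild-type GFP, culture density cut under 30%, mutant RFP and density less affected; inactive means any of these conditions unmet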
Yeast Mot1 SUMO – yeast SUMO pathway inhibition in dose response | shares compounds with SUMO Mot1 rescue | S. cerevisiae Mot1-301 galactose growth, ATP luminescence, 24 h; -100 = growth of slx-deleted rescue strain | growth activity, percent, % at 42 µM | 2,300 tested, under 10 active;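 active means Signal drops as the depositor expects, and the fitted half-maximal dose is no more than ten times the top valid tested dose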;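 further: more negative values mean stronger growth rescue toward the control strain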
* = called active by the depositor; . = no result shown; + = active, no number; [ ] = remark or other dose. The list is not random: actives were taken first. Their share in the collection is about 2.2%.

SMILES | PglD inh | Cneo AK release | CR mimetic SO | SUMO Mot1 rescue | Ecoli rRNA inh | Yeast Mot1 SUMO
O=C(c1ccc(COc2ccccc2Cl)o1)N1N=C(C(F)F)CC1(O)C(F)F (stereo not given) | -3 | 5 | 103 | 438* | . | 0
CS(=O)(=O)N1CCc2cc(C(=O)Nc3ccc(Cl)cc3)ccc21 | -3 | -1 | 96 | -8 | 9 | .
CCC(CC)C(=O)N1CCCC(c2nc(-c3cccs3)no2)C1 (stereo not given) | 3 | 0 | 111 | 503* | . | 1
C=CCc1ccc(OCCOCCOc2cccc3ccc(C)nc23)c(OC)c1 | -5 | 42 | 112 | 11 | . | .
CO[C@H]1CN(C)C(=O)c2ccc(NC(=O)C3CCCC3)cc2OC[C@@H](C)N(CCC(F)(F)F)C[C@@H]1C | 1 | -2 | . | . | -3 | .
CCOc1ccc(S(=O)(=O)N2CCN(C(=O)CN3C(=O)NC4(CCCC4)C3=O)CC2)cc1 | . | . | 106 | 666* | 10 | -1
Cc1nc(SCC(=O)NC(=O)NCc2ccccc2)nc(C)c1C | . | . | 91 | . | . | .
Cc1cccc(/C=C2\Sc3ccc(C(=O)N4CCCCC4)cc3N(C)C2=O)c1 | 0 | -1 | 141 | -15 | 2 | .
CC1=CC2=NC(=O)/C(=C\c3cc(C)n(-c4ccccc4)c3C)C(=N)N2O1 | 0 | 4 | 108 | 511* | -4 | -1
COc1ccccc1/C=C/C(=O)N1CCOCC1 | 0 | 0 | 84 | -4 | . | .
Cc1ccc2c(c1)N(Cc1ccccc1)C(=O)C(C)O2 (stereo not given) | 1 | 3 | . | . | -1 | .
CCOC(=O)CNC(=O)c1c(C)nn(C)c1Cl | . | . | 108 | 669* | 10 | 1
COc1cc(NC(=O)CN2CCN(CC(=O)Nc3ccccc3OC)CC2)cc(OC)c1 | 0 | -3 | 94 | 518* | 7 | 1
Cc1cc(NC(=O)c2ccccc2F)n(C(C)(C)C)n1 | 1 | -1 | 105 | + | 17 | 0
COC(=O)c1ccccc1NC(NC(=O)c1ccco1)C(=O)c1ccccc1 (stereo not given) | -6 | 4 | 87 | 449* | . | -1
O=C(CCN1C(=O)/C(=C/c2ccccc2Cl)SC1=S)N1CCCC1 | -1 | 8 | 83 | -5 | 1 | .
O=C(Cc1cccs1)Nc1cccc(-c2nnc(-c3ccco3)o2)c1 | 6 | 0 | 96 | 522* | -21 | -1
COc1cccc(-n2nnc3c(=O)n(CC(=O)N4CCCc5ccccc54)cnc32)c1 | -1 | -1 | 134 | + | . | 0
COc1ccc(NC(=O)N(C)C[C@H]2Oc3ncc(-c4cccnc4)cc3C(=O)N([C@H](C)CO)C[C@@H]2C)cc1 | -2 | -7 | . | . | 9 | .
Oc1[nH]c2ccc(Br)cc2c1N=NC(=S)Nc1ccc(F)cc1 | -1 | 0 | 104 | -8 | 5 | .
COc1ccc(C(=O)Nc2nc(N)n(-c3ccccc3)n2)cc1OC | 3 | 2 | 106 | 13 | . | .
Cc1cc(C)n2nc(SCC(=O)NC3CCCC(C)C3C)nc2n1 (stereo not given) | 0 | -2 | 87 | 517* | 5 | 0
CC(C)C[C@H]1CN=C(Nc2ccccc2)N1CCCC1CCCC1 | -94 | -1 | 104 | -15 | -45 | .
CC1=C(C(=O)N2CCOCC2)C(c2ccc(-c3ccccc3)cc2)NC(=S)N1 (stereo not given) | -1 | 3 | 102 | -7 | 2 | .
C[C@H]1CN([C@@H](C)CO)C(=O)CCCn2cc(nn2)CO[C@H]1CN(C)S(=O)(=O)c1ccc(-c2ccccc2)cc1 | -1 | -1 | . | . | -4 | .
SMILES | PglD inh | Cneo AK release | CR mimetic SO | SUMO Mot1 rescue | Ecoli rRNA inh | Yeast Mot1 SUMO
Cc1c(C(=O)NC(=S)Nc2ccccc2N2CCCC2)cccc1[N+](=O)[O-] | . | . | 90 | 426* | 10 | 0
O=C(COc1ccccc1)Nc1cccc(-c2nnc(-c3ccccc3)o2)c1 | 2 | -1 | 131 | + | . | 1
COc1ccc(-c2csc(NC(=O)CS(=O)(=O)c3ccccc3)n2)cc1OC | -1 | -1 | . | . | -48 | .
CC(C)c1cccc(OCCCCN(C)C)c1 | . | . | 105 | 568* | 9 | 0
CCS(=O)(=O)NCC[C@H]1CC[C@H](NS(=O)(=O)c2cccc(F)c2)[C@@H](CO)O1 | 2 | -4 | . | . | 3 | .
O=c1cc(COc2ncnc3ccccc23)nc2sccn12 | 0 | 0 | 100 | 543* | 12 | 0
COc1cccc(NC(=O)Nc2cc(C(=O)NC(C)C)ccc2N2CC3CC(C2)c2cccc(=O)n2C3)c1 (stereo not given) | 3 | -3 | 113 | 402* | 0 | 1
O=C(Cc1ccccn1)NCC[C@@H]1CC[C@@H](NC(=O)Nc2ccc(Cl)cc2)[C@@H](CO)O1 | 2 | -6 | . | . | 3 | .
O=C(/C=C/c1ccc(Cl)cc1)NCc1ccncc1 | -5 | 1 | 96 | 566* | . | 1
C[C@H](CO)N1C[C@H](C)[C@H](CN(C)Cc2ccc3c(c2)OCO3)Oc2ccc(NC(=O)NC3CCCCC3)cc2C1=O | -3 | -1 | . | . | -5 | .
Cc1nc(N2CCCCC2C)c2c(C)c(C(=O)Nc3cccc(C(F)(F)F)c3)sc2n1 (stereo not given) | . | . | 96 | -7 | 5 | .
Cc1cccc(/C=N/NC(=O)Cc2cccs2)c1 | -1 | 0 | 112 | 908* | -19* | 0
Cc1cc(NC(=O)c2ccc(F)cc2F)n(-c2nc3ccccc3[nH]2)n1 | 6 | -8 | 109 | -15 | 13 | .
C[C@@H]1CCCCO[C@@H](CN(C)Cc2ccccc2)[C@H](C)CN([C@@H](C)CO)C(=O)c2cc(NS(=O)(=O)c3cccs3)ccc2O1 | 2 | 1 | . | . | -1 | .
CC(=O)c1ccc(NC(=S)NCCCN2CCOCC2)cc1 | . | . | 100 | -2 | 18 | .
CC1=CC(C)(C)N(C(=O)CN2C(=O)CCC2=O)c2ccccc21 | . | . | 88 | -16 | 2 | .
COc1ccc(NC(=O)CN(C)C(=O)/C=C/c2cn(-c3ccccc3)nc2-c2ccc(C)cc2)cc1 | 4 | 1 | 79 | 515* | 5 | 0
Cc1cc(C(=O)COc2cccc3cccnc23)c(C)n1C | 1 | 1 | 114 | 598* | . | 0
C[C@@H]1CN([C@@H](C)CO)C(=O)c2cc(NC(=O)C3CCCCC3)ccc2O[C@@H](C)CCCCO[C@@H]1CN(C)S(=O)(=O)c1cccs1 | -1 | -2 | . | . | -3 | .
CCOc1ccc(C(=O)Nc2ccc(N3CCN(C(C)=O)CC3)cc2)cc1[N+](=O)[O-] | -7 | 0 | 81 | 37 | . | .
Cc1ccc(/C=C/C(=O)O)cc1S(=O)(=O)N(CCO)CCO | -2 | -4 | 101 | 390* | . | 0
Cc1cccc2nc3ccccc3cc12 | 4 | 4 | 110 | 576* | -2 | -1
